# pIC50: −log10 of the molar value. The source made the active and inactive calls. The rule behind the calls is not given here.
# Legend:
# [1] = molecular target: T1, Voltage-dependent T-type calcium channel subunit alpha-1H (Homo sapiens, UniProt O95180); test: Inhibition of Cav3.2 alpha1H (unknown origin) expressed in HEK293 cells assessed as reduction in KCl-induced depolarization mediated intracellular Ca2+ level at 10 uM by fluo3/AM based high throughput screening assay relative to control; assay type: cell-based
# T1 sequence (O95180 whole entry): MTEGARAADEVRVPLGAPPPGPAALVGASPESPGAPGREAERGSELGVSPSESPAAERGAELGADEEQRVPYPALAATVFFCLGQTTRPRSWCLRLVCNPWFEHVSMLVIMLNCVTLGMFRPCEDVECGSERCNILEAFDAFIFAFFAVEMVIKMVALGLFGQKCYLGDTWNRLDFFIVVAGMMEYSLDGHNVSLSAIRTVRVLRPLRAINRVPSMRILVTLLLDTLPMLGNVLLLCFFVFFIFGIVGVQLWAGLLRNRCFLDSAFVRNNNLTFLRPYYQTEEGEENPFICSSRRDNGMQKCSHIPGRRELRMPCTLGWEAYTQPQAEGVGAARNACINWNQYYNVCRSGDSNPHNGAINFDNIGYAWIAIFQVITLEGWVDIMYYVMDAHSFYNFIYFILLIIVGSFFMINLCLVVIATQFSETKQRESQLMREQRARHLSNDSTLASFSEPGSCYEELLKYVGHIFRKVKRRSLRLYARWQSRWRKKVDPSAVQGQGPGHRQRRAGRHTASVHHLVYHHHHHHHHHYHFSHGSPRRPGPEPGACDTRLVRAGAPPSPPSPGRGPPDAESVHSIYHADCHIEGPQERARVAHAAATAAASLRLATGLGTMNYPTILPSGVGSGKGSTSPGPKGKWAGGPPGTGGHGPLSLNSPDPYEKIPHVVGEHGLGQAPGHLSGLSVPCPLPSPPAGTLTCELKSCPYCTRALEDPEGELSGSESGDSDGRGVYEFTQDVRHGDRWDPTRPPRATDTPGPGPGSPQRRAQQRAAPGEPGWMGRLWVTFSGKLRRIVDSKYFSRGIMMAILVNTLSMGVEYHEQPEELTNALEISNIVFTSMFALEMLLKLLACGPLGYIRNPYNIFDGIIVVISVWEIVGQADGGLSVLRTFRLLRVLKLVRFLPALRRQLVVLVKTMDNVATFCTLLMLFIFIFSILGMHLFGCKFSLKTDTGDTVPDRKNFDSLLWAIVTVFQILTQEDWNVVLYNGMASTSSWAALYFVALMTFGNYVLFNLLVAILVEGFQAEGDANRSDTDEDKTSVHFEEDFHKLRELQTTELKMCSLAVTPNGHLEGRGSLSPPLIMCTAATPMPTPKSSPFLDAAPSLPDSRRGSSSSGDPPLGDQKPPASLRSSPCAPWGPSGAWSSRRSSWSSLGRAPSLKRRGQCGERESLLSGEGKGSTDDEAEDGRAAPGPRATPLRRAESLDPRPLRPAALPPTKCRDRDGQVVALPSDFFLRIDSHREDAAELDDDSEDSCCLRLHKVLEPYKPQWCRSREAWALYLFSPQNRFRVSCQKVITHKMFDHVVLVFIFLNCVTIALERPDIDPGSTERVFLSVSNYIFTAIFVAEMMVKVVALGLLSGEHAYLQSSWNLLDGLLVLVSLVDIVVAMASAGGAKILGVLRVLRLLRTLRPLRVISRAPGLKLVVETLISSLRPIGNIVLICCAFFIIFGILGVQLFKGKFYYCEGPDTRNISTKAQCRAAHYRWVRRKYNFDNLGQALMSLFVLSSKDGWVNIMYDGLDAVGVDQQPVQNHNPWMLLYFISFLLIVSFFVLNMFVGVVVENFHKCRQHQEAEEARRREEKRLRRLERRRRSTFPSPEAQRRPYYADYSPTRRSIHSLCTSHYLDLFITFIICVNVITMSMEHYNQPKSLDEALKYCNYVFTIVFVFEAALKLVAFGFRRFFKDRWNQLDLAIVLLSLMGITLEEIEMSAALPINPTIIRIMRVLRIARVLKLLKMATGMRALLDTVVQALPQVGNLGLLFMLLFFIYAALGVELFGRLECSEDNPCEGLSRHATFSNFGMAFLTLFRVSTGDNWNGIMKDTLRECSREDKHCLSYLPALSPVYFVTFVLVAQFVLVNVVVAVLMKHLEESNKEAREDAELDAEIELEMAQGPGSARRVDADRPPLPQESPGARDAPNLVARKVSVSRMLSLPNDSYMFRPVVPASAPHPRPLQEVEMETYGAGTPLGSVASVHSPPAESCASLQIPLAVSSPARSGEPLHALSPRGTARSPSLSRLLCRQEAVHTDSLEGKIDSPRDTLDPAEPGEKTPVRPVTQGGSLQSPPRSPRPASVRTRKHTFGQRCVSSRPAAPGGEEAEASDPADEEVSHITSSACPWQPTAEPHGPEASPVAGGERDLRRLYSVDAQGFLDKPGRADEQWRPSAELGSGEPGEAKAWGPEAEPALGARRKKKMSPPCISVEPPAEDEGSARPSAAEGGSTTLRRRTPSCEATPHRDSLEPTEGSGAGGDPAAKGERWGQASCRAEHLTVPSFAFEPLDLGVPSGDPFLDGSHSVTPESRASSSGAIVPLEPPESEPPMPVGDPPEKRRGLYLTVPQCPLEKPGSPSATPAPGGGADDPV
# In short: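 HEK293 cells stably expressing the T-type channel were kept under puromycin/geneticin selection with 10% FBS at 37 °C and 5% CO2. Cells were seeded at 4×10^4 per well and loaded with fluo3/AM plus 0.001% Pluronic F-127 in HEPES buffer (pH 7.4, 1.8 mM CaCl2) for 60 min at room temperature. The KCl depolarisation-evoked [Ca2+]i rise was read on FDSS6000.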
# CYP3A4 = CYP3A4 (Homo sapiens, UniProt P08684); test: Inhibition of recombinant human CYP3A4 expressed in baculosomes assessed as residual activity at 10 uM using vivid BOMCC/DBOMF/BOMR as substrate after 15 mins in presence of NADPH by fluorescence assay relative to control; assay type: ADME; details: probe Vivid BOMCC/DBOMF/BOMR, read-out: Activity
# Sequence of CYP3A4 (P08684 whole entry, canonical isoform): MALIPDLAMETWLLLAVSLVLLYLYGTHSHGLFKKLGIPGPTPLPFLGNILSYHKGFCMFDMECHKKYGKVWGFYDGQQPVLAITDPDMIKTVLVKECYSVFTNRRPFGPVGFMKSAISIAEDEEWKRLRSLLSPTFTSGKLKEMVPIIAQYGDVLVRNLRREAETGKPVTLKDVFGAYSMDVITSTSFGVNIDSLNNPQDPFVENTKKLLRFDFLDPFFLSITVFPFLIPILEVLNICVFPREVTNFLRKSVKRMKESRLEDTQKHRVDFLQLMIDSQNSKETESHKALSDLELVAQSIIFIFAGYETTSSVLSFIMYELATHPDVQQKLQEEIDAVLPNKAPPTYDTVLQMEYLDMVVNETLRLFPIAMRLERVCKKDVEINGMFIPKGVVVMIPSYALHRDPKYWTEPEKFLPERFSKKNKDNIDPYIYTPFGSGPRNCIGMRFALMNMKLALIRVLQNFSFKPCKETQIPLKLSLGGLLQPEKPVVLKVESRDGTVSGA
# In short: (§1)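 Test compounds at 10 μM were premixed with baculosome CYP plus a regeneration system. After 15 min at 37 °C, Vivid substrates and NADPH were added. Remaining enzyme activity was read by fluorescence and expressed as % of control, as mean ± SD of triplicates. Isoform-selective inhibitors served as positive controls.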
# [2] = Ratio of drug level in brain to plasma in rat at 10 mg/kg, iv measured at 2 hrs post dose; assay type: ADME, organism-based; details: brain and plasma, read-out: BPR
# In short: (§2)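 Male rats dosed at 10 mg/kg, intravenously (n = 5) or orally (n = 4). Parameters taken from the plasma concentration-time curve and reported as mean ± SD. Brain-to-plasma ratio measured 2 h after dosing. Tmax given as median with range.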
# [3] = Tmax in rat at 10 mg/kg, po; assay type: ADME, organism-based; details: in vivo; in short: as §2
# [4] = Terminal half-life in rat at 10 mg/kg, iv; assay type: ADME, organism-based; details: in vivo, read-out: beta t1/2; in short: as §2
# [5] = Clearance in rat at 10 mg/kg, iv; assay type: ADME, organism-based; details: in vivo; in short: as §2
# [6] = Cmax in rat at 10 mg/kg, po; assay type: ADME, organism-based; parameters: dose 10 mg/kg, route oral; details: in vivo; in short: as §2
# Rattus norvegicus [7] = test: Anti-algetic activity in rat streptozotocin-induced neuropathic pain model assessed as reduction in mechanical allodynia at 100 mg/kg, po measured after 3 hrs; assay type: functional, organism-based
# In short: (§3)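 STZ-diabetic rats were made by i.p. streptozotocin at 65 mg/kg. After 4 weeks, rats with confirmed neuropathic pain were selected by blood glucose and behavioural testing. A single oral dose of 100 mg/kg was given (n = 5–6). Mechanical allodynia was tested by von Frey, and heat hypersensitivity was also assessed, at 1, 3 and 5 h. Comparison was against pre-dose values by paired t-test.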
# CYP2C9 = CYP2C9 (Homo sapiens, UniProt P11712); test: Inhibition of recombinant human CYP2C9 expressed in baculosomes assessed as residual activity at 10 uM using vivid BOMCC/BOMF/OOMR as substrate after 15 mins in presence of NADPH by fluorescence assay relative to control; assay type: ADME; details: probe Vivid BOMCC/BOMF/OOMR, read-out: Activity; in short: as §1
# Sequence of CYP2C9 (P11712 whole entry): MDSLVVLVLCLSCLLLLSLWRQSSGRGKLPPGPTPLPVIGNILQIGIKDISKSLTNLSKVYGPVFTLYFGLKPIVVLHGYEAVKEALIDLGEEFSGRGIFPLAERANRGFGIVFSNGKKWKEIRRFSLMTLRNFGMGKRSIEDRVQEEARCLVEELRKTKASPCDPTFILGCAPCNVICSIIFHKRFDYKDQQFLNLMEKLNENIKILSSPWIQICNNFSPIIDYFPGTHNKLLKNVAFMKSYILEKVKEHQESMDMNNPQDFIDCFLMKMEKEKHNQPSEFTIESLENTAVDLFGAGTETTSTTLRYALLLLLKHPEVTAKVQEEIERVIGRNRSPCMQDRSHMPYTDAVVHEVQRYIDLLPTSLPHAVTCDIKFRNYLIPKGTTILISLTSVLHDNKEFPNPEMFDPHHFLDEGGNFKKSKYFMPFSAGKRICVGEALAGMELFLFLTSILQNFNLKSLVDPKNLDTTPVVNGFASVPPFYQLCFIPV
# CYP2D6 = CYP2D6 (Homo sapiens, UniProt P10635); test: Inhibition of recombinant human CYP2D6 expressed in baculosomes assessed as residual activity at 10 uM using vivid EOMCC/MOBFC as substrate after 15 mins in presence of NADPH by fluorescence assay relative to control; assay type: ADME; details: probe Vivid EOMCC/MOBFC, read-out: Activity; in short: as §1
# Sequence of CYP2D6 (P10635 whole entry): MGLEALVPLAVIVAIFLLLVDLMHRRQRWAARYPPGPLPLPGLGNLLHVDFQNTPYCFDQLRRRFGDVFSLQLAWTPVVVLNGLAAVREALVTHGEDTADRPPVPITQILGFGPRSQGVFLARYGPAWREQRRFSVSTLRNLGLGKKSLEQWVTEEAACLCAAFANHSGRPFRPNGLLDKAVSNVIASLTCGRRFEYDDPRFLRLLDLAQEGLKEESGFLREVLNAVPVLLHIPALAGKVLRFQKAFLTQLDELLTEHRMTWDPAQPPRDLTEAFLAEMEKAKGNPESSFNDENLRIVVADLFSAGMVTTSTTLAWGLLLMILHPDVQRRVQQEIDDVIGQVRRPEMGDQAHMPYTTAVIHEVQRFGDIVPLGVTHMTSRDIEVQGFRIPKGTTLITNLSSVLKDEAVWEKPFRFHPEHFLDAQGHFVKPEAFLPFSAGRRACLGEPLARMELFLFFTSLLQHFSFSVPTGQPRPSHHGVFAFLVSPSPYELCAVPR
# [8] = AUClast in rat at 10 mg/kg, po; assay type: ADME, organism-based; parameters: dose 10 mg/kg, route oral, time 0 - last; details: in vivo; in short: as §2
# Rattus norvegicus [9] = test: Anti-algetic activity in rat streptozotocin-induced neuropathic pain model assessed as reduction in heat hypersensitivity at 50 mg/kg, po measured after 3 hrs in presence of gabapentin; assay type: functional, organism-based
# In short: (§4)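 Neuropathic pain was induced in rats by i.p. streptozotocin at 65 mg/kg and confirmed at 4 weeks by glucose and behaviour. Rats received a single oral 50 mg/kg dose, alone or together with gabapentin at 50 mg/kg (n = 6–7). Mechanical allodynia (von Frey) and heat hypersensitivity were tested at 1, 3 and 5 h. Paired t-test was used versus pre-dose.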
# [10] = Terminal half-life in rat at 10 mg/kg, po; assay type: ADME, organism-based; details: in vivo, read-out: beta t1/2; in short: as §2
# [11] = Stability in human liver microsomes assessed as parent compound remaining at 1 uM after 30 mins in presence of NADPH by LC-MS/MS analysis; assay type: ADME, microsome; details: read-out: Stability
# In short: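 Test compound at 1 μM was incubated with pooled human liver microsomes in potassium phosphate buffer with 1.2 mM NADPH at 37 °C for 30 min. The reaction was stopped with cold acetonitrile containing internal standard. Supernatant was analysed by LC-MS/MS for % remaining.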
# CYP1A2 = molecular target: T2, CYP1A2 (Homo sapiens, UniProt P05177); test: Inhibition of recombinant human CYP1A2 expressed in baculosomes assessed as residual activity at 10 uM using vivid EOMCC as substrate after 15 mins in presence of NADPH by fluorescence assay relative to control; assay type: ADME; details: probe Vivid EOMCC, read-out: Activity; in short: as §1
# T2 sequence (P05177 whole entry): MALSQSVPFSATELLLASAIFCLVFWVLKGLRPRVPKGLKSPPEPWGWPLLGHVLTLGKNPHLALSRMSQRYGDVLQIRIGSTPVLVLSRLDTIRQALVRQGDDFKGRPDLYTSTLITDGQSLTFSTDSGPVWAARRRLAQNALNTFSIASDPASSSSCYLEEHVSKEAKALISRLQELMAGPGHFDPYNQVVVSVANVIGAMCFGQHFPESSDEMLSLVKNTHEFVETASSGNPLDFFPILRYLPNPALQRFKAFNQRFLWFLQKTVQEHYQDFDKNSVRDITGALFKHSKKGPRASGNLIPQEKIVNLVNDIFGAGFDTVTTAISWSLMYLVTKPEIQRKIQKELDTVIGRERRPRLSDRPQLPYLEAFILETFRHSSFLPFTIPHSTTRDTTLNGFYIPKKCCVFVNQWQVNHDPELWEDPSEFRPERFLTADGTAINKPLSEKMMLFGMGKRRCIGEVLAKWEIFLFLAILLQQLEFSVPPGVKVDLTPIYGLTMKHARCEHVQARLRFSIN
# [12] = Oral bioavailability in rat at 10 mg/kg; assay type: ADME, organism-based; details: in vivo; in short: as §2
# Rattus norvegicus [13] = test: Anti-algetic activity in rat streptozotocin-induced neuropathic pain model assessed as reduction in heat hypersensitivity at 100 mg/kg, po measured after 3 hrs; assay type: functional, organism-based; in short: as §3
# [14] = molecular target: T1, Voltage-dependent T-type calcium channel subunit alpha-1H; test: Inhibition of Cav3.2 alpha1H (unknown origin) expressed in HEK293 cells by whole-cell patch clamp assay; assay type: cell-based
# In short: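 Whole-cell patch clamp was done on T-type channel-expressing cells. Currents were evoked every 15 s by a 50-ms step from −100 mV to −30 mV. IC50 for peak current was obtained by fitting a dose-response curve and given ± SD.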
# [15] = Ratio of drug level in brain to plasma in rat at 10 mg/kg, po measured at 2 hrs post dose; assay type: ADME, organism-based; details: brain and plasma, read-out: BPR; in short: as §2
# [16] = Mean residence time in rat at 10 mg/kg, iv; assay type: ADME, organism-based; details: in vivo; in short: as §2
# Rattus norvegicus [17] = test: Anti-algetic activity in rat streptozotocin-induced neuropathic pain model assessed as reduction in heat hypersensitivity at 50 mg/kg, po measured after 1 to 5 hrs; assay type: functional, organism-based; in short: as §4
# [18] = AUC (0 to infinity) in rat at 10 mg/kg, po; assay type: ADME, organism-based; parameters: dose 10 mg/kg, route oral, time infinity; details: in vivo; in short: as §2
# [19] = AUC (0 to infinity) in rat at 10 mg/kg, iv; assay type: ADME, organism-based; parameters: dose 10 mg/kg, route intravenous, time infinity; details: in vivo; in short: as §2
# Rattus norvegicus [20] = test: Anti-algetic activity in rat streptozotocin-induced neuropathic pain model assessed as reduction in mechanical allodynia at 50 mg/kg, po measured after 1 to 5 hrs; assay type: functional, organism-based; in short: as §4
# [21] = AUClast in rat at 10 mg/kg, iv; assay type: ADME, organism-based; parameters: dose 10 mg/kg, route intravenous, time 0 - last; details: in vivo; in short: as §2
# Rattus norvegicus [22] = test: Anti-algetic activity in rat streptozotocin-induced neuropathic pain model assessed as reduction in mechanical allodynia at 100 mg/kg, po measured after 1 to 5 hrs; assay type: functional, organism-based
# In short: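 Rats made diabetic by intraperitoneal STZ (65 mg/kg); 4 weeks later, rats with established neuropathic pain chosen by blood glucose level and behavioural testing. Single oral 100 mg/kg dose given to groups of 5 or 6 rats. Mechanical allodynia measured with von Frey filaments at 1, 3 and 5 h; paired t-test against pre-administration values.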
# Rattus norvegicus [23] = test: Anti-algetic activity in rat streptozotocin-induced neuropathic pain model assessed as reduction in heat hypersensitivity at 100 mg/kg, po measured after 1 to 5 hrs; assay type: functional, organism-based
# In short: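 Type 1 diabetes induced in rats by intraperitoneal STZ (65 mg/kg); after 4 weeks, neuropathic rats selected by blood glucose level and pain behaviour. Single oral dose of 100 mg/kg given to groups of 5 or 6 rats; heat hypersensitivity tested at 1, 3 and 5 h. Changes compared with pre-administration values by paired t-test.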
smiles,measurement,setting,value
CC(C)(C)n1nc(CN2Cc3ccccc3S2(=O)=O)cc1-c1ccc(N2CCCCC2)cc1,inhibition,[1],16.3%
CC(C)n1nc(CN2Cc3ccccc3S2(=O)=O)cc1-c1ccc(F)cc1,inhibition,[1],16.5%
CC(C)(C)n1nc(CN2Cc3ccccc3S2(=O)=O)cc1-c1ccc(C2CCCCC2)cc1,inhibition,[1],9.86%
CC(C)n1nc(CN2Cc3ccccc3S2(=O)=O)cc1-c1ccccc1,inhibition,[1],22.1%
CC(C)c1cc(CN2Cc3ccccc3S2(=O)=O)nn1-c1ccc(F)cc1,"activity at 0.25 h, 10 µM",CYP3A4,45.7%
same,Kp at 2 h,[2],1.28
same,Tmax,[3],2.5 h
same,half-life,[4],2.94 h
same,clearance,[5],57.7 mL/min/kg
same,Cmax,[6],100 ng/mL
same,Activity,Rattus norvegicus [7],inactive
same,"activity at 0.25 h, 10 µM",CYP2C9,103%
same,"activity at 0.25 h, 10 µM",CYP2D6,90.6%
same,AUC(0-t),[8],243 ng·h/mL
same,Activity,Rattus norvegicus [9],Active
same,half-life,[10],1.96 h
same,"remaining at 0.5 h, 1 µM",[11],102%
same,"activity at 0.25 h, 10 µM",CYP1A2,110%
same,bioavailability,[12],9.2%
same,Activity,Rattus norvegicus [13],inactive
same,pIC50,[14],5.63
same,Kp at 2 h,[15],0.13
same,MRT,[16],1.7 h
same,Activity,Rattus norvegicus [17],inactive
same,AUC(0-inf),[18],274 ng·h/mL
same,inhibition,[1],71.6%
same,AUC(0-inf),[19],2980 ng·h/mL
same,Activity,Rattus norvegicus [20],inactive
same,AUC(0-t),[21],2630 ng·h/mL
CC(C)c1cc(CN2Cc3ccccc3S2(=O)=O)nn1-c1c(Cl)cccc1Cl,inhibition,[1],29.5%
CC(C)c1cc(CN2Cc3ccccc3S2(=O)=O)nn1-c1ccccc1,"activity at 0.25 h, 10 µM",CYP3A4,47.2%
same,"activity at 0.25 h, 10 µM",CYP2C9,14.2%
same,"activity at 0.25 h, 10 µM",CYP2D6,86.6%
same,"remaining at 0.5 h, 1 µM",[11],4.69%
same,pIC50,[14],5.60
same,inhibition,[1],75.5%
CC(C)(C)n1nc(CN2Cc3ccccc3S2(=O)=O)cc1-c1ccccc1,inhibition,[1],18.7%
CC(C)Cc1cc(CNS(=O)(=O)c2ccccc2)nn1-c1ccccc1,"remaining at 0.5 h, 1 µM",[11],13.9%
Cc1c(CNS(=O)(=O)c2ccccc2)nn(-c2ccccc2)c1CC(C)C,"activity at 0.25 h, 10 µM",CYP3A4,38.7%
same,"activity at 0.25 h, 10 µM",CYP2C9,45.2%
same,"activity at 0.25 h, 10 µM",CYP2D6,45.2%
same,"remaining at 0.5 h, 1 µM",[11],0.26%
same,pIC50,[14],5.37
same,inhibition,[1],72%
CC(C)c1cc(CN2Cc3ccccc3S2(=O)=O)nn1C(C)(C)C,"activity at 0.25 h, 10 µM",CYP3A4,52.1%
same,"activity at 0.25 h, 10 µM",CYP2C9,90.7%
same,"activity at 0.25 h, 10 µM",CYP2D6,78.8%
same,"remaining at 0.5 h, 1 µM",[11],103%
same,"activity at 0.25 h, 10 µM",CYP1A2,123%
same,pIC50,[14],5.43
same,inhibition,[1],68%
CC(C)(C)n1nc(CN2Cc3ccccc3S2(=O)=O)cc1-c1ccc(C(F)(F)F)cc1,inhibition,[1],20.8%
CC(C)(C)n1nc(CN2Cc3ccccc3S2(=O)=O)cc1-c1ccc(F)cc1,inhibition,[1],23.1%
CC(C)Cc1cc(CN(C)S(=O)(=O)c2ccccc2)nn1-c1ccccc1,"remaining at 0.5 h, 1 µM",[11],1.46%
same,inhibition,[1],54.2%
NCC1(CC(=O)O)CCCCC1,Activity,Rattus norvegicus [22],inactive
same,Activity,Rattus norvegicus [23],Active
